This note sets out measurements from ChEMBL document CHEMBL1154186, “Synthesis, kinase inhibitory potencies, and in vitro antiproliferative evaluation of new Pim kinase inhibitors” (J Med Chem, 2009).

Assay [1] has as its target T1, Mitogen-activated protein kinase 12 (Homo sapiens) (UniProt P53778).
T1 sequence (whole entry): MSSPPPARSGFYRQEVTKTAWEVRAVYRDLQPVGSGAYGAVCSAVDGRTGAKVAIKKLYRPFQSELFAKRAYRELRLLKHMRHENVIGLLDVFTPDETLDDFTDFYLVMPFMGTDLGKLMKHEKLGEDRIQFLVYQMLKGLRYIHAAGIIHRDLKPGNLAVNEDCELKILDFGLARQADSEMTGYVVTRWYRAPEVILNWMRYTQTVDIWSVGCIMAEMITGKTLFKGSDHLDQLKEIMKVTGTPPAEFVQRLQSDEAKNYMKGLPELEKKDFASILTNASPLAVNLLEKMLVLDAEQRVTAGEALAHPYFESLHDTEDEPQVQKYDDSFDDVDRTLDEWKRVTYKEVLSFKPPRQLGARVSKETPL
Kind of assay: Inhibition of p38-gamma assessed as residual enzyme activity at 10 uM relative to untreated control. The gist of the method: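 p38γ and p38δ MAPK run at 5 µM [γ-33P]ATP, and p38α at 50 µM, each with 10 mM Mg acetate. Buffer 50 mM Tris/HCl pH 7.5, 0.1 mM EGTA, 0.1% 2-mercaptoethanol. 10 µM compound, 30 min at 21 °C. P81 filter capture. Residual activity relative to control, duplicates.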

The target in assay [2] is Ribosomal protein S6 kinase alpha-5 (Homo sapiens) (UniProt O75582). As to the kind of experiment: Inhibition of MSK1 assessed as residual enzyme activity at 10 uM relative to untreated control.
Assay [3] concerns the target MAP kinase-interacting serine/threonine-protein kinase 2 (Homo sapiens) (UniProt Q9HBH9). As to the kind of experiment: Inhibition of MNK2 assessed as residual enzyme activity at 10 uM relative to untreated control. In short, it runs like this:
(§1)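 Assayed with [γ-33P]ATP at 50 µM and 10 mM Mg acetate in 50 mM Tris/HCl pH 7.5, 0.1 mM EGTA, 0.1% 2-mercaptoethanol, 30 min, 21 °C. Phosphoric acid stop, P81 filter capture. ERK2 and Lck are mouse; AMPK is rat. 10 µM compound; % activity remaining relative to control without inhibitor, duplicates.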

Assay [4] has as its target Serine/threonine-protein kinase Nek7 (Homo sapiens) (UniProt Q8TDX7). As to the kind of experiment: Inhibition of NEK7 assessed as residual enzyme activity at 10 uM relative to untreated control. The gist of the method:
(§2)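 Kinases of human origin, except CK1δ, which is rat. Run in 50 mM Tris/HCl pH 7.5, 0.1 mM EGTA, 0.1% 2-mercaptoethanol and 10 mM Mg acetate, with [γ-33P]ATP at 20 µM, 30 min at 21 °C. Acid-stopped and captured on P81 filters. Compound tested at 10 µM; residual % of uninhibited control, duplicate determinations.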

The target of assay [5] is Calcium/calmodulin-dependent protein kinase kinase 2 (Homo sapiens) (UniProt Q96RR4). As to the kind of experiment: Inhibition of CAMKKbeta assessed as residual enzyme activity at 10 uM relative to untreated control.
The target of assay [6] is Mitogen-activated protein kinase 11 (Homo sapiens) (UniProt Q15759). Kind of assay: Inhibition of P38beta assessed as residual enzyme activity at 10 uM relative to untreated control. The gist of the method:
as §2

Assay [7] deals with Calcium/calmodulin-dependent protein kinase type 1 (Homo sapiens) (UniProt Q14012). As to the kind of experiment: Inhibition of CaMK1 assessed as residual enzyme activity at 10 uM relative to untreated control.
The target of assay [8] is Protein kinase C zeta type (Homo sapiens) (UniProt Q05513). Kind of assay: Inhibition of PKCzeta assessed as residual enzyme activity at 10 uM relative to untreated control.
In assay [9] the target is Cyclin-dependent kinase 2/cyclin A (Homo sapiens) (UniProt P24941+P20248+P78396). As to the kind of experiment: Inhibition of CDK2/Cyclin A assessed as residual enzyme activity at 10 uM relative to untreated control. It counts as protein-complex assay. In short, it runs like this:
as §2

Assay [10] can be described thus: Inhibition of PHK assessed as residual enzyme activity at 10 uM relative to untreated control.
Assay [11] has as its target Serine/threonine-protein kinase PAK 4 (Homo sapiens) (UniProt O96013). Kind of assay: Inhibition of PAK4 assessed as residual enzyme activity at 10 uM relative to untreated control. In short, it runs like this:
(§3)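 Radiometric filter-binding assay at 21 °C for 30 min. Mix: 50 mM Tris/HCl pH 7.5, 0.1 mM EGTA, 0.1% 2-mercaptoethanol, 10 mM Mg acetate and [γ-33P]ATP (800 cpm/pmol) at 5 µM. Stopped with orthophosphoric acid and spotted on P81. Compound at 10 µM; activity given as % remaining versus no-inhibitor control, duplicates. Kinases human full-length unless noted.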

The target in assay [12] is Serine/threonine-protein kinase Chk2 (Homo sapiens) (UniProt O96017). Kind of assay: Inhibition of CHK2 assessed as residual enzyme activity at 10 uM relative to untreated control. The gist of the method:
as §2

Assay [13] concerns the target Serine/threonine-protein kinase Nek6 (Homo sapiens) (UniProt Q9HC98). Kind of assay: Inhibition of NEK6 assessed as residual enzyme activity at 10 uM relative to untreated control. In short, it runs like this: as §1
The target in assay [14] is SRSF protein kinase 1 (Homo sapiens) (UniProt Q96SB4). Kind of assay: Inhibition of SRPK1 assessed as residual enzyme activity at 10 uM relative to untreated control.
For assay [15], the target named is Aurora kinase B (Homo sapiens) (UniProt Q96GD4). Kind of assay: Inhibition of AURORA B assessed as residual enzyme activity at 10 uM relative to untreated control. The gist of the method: as §2
A short description of assay [16]: Inhibition of CK2 assessed as residual enzyme activity at 10 uM relative to untreated control. The gist of the method:
as §3

For assay [17], the target named is Serine/threonine-protein kinase pim-2 (Homo sapiens) (UniProt Q9P1W9). Kind of assay: Inhibition of Pim-2 assessed as residual enzyme activity at 10 uM relative to untreated control.
For assay [18], the target named is T2, Serine/threonine-protein kinase Sgk1 (Homo sapiens) (UniProt O00141).
T2 sequence (whole entry): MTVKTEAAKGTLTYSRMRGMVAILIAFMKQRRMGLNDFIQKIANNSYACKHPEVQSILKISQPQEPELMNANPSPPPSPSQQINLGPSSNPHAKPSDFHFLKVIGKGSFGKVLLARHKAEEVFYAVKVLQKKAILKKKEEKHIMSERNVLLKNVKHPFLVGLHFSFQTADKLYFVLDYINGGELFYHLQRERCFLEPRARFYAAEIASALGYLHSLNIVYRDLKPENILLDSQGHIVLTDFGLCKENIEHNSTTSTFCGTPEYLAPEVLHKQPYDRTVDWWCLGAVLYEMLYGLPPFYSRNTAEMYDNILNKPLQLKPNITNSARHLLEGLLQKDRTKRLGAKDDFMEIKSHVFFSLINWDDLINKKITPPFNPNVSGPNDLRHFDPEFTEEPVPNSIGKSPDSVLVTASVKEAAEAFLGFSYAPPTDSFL
Kind of assay: Inhibition of SGK1 assessed as residual enzyme activity at 10 uM relative to untreated control. In short, it runs like this: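 Buffer Tris/HCl pH 7.5, EGTA and 2-mercaptoethanol. 30 min at 21 °C, compound at 10 µM. P81 filter read-out. Residual activity versus control, duplicates.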

A short description of assay [19]: Inhibition of CK1 assessed as residual enzyme activity at 10 uM relative to untreated control.

Chain of Serine/threonine-protein kinase Nek7 (Homo sapiens) (Q8TDX7 whole entry, looked up): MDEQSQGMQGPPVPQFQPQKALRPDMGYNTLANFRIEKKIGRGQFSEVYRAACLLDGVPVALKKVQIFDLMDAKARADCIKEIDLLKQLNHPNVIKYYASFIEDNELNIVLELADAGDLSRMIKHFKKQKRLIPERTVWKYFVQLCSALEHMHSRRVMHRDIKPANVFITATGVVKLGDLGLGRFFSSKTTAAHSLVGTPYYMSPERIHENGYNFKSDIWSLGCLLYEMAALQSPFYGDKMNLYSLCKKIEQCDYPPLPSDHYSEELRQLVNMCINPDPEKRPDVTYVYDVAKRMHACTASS
Chain of Serine/threonine-protein kinase PAK 4 (Homo sapiens) (O96013 whole entry, looked up): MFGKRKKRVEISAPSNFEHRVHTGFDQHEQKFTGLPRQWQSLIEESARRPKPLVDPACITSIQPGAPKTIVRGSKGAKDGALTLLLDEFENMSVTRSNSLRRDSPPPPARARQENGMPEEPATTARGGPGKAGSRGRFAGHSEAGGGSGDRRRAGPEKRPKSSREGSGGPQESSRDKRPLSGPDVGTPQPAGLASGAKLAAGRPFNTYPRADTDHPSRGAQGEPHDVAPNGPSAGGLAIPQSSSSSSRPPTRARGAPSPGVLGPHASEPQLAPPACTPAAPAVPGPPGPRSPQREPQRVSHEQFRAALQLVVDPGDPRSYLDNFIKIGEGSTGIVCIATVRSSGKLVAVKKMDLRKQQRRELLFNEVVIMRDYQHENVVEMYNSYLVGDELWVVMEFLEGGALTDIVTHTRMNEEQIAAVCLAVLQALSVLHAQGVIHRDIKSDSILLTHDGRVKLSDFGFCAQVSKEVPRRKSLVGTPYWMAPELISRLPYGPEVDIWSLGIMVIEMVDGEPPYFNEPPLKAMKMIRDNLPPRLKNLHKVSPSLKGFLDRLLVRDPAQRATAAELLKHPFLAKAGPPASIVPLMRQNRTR
Chain of SRSF protein kinase 1 (Homo sapiens) (Q96SB4 whole entry): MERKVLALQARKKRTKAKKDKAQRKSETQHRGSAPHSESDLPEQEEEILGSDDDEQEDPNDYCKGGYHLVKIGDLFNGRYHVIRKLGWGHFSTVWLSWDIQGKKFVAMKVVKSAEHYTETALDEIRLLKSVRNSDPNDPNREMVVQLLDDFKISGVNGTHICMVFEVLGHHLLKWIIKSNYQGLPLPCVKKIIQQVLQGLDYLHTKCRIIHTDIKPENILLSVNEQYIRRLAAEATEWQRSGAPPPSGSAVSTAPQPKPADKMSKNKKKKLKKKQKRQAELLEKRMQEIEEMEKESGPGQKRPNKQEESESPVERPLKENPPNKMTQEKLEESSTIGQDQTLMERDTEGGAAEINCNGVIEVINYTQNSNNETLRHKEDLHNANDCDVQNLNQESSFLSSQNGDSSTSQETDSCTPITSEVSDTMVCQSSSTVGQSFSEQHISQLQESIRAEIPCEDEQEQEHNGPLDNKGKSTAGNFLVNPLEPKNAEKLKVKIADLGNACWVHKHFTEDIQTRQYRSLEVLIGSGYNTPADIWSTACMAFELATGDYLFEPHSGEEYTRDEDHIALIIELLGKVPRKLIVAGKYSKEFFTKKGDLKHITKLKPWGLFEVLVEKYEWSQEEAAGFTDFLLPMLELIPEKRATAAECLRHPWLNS
Chain of MAP kinase-interacting serine/threonine-protein kinase 2 (Homo sapiens) (Q9HBH9 whole entry, looked up): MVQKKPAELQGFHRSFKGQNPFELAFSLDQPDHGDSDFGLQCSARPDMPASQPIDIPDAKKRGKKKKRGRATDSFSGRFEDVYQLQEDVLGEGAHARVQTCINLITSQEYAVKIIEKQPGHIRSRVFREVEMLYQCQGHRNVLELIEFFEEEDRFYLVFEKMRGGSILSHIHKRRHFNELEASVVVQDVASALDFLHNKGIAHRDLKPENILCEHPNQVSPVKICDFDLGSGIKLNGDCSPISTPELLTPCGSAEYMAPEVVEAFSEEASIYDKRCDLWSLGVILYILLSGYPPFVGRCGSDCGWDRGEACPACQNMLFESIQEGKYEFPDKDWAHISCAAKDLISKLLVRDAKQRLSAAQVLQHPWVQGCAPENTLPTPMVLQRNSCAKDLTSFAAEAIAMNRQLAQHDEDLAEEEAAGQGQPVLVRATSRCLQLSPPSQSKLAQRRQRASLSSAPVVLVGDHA
Chain of Calcium/calmodulin-dependent protein kinase type 1 (Homo sapiens) (Q14012 whole entry, looked up): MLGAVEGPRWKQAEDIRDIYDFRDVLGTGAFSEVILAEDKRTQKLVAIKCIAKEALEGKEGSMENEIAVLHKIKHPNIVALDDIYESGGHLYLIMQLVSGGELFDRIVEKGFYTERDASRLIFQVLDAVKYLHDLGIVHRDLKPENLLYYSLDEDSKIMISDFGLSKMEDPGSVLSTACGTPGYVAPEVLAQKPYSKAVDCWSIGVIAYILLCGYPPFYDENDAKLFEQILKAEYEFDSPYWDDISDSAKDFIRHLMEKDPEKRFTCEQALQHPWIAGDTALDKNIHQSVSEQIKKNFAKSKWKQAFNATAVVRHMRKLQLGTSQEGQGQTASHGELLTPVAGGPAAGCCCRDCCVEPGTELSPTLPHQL
Chain of Serine/threonine-protein kinase Chk2 (Homo sapiens) (O96017 whole entry): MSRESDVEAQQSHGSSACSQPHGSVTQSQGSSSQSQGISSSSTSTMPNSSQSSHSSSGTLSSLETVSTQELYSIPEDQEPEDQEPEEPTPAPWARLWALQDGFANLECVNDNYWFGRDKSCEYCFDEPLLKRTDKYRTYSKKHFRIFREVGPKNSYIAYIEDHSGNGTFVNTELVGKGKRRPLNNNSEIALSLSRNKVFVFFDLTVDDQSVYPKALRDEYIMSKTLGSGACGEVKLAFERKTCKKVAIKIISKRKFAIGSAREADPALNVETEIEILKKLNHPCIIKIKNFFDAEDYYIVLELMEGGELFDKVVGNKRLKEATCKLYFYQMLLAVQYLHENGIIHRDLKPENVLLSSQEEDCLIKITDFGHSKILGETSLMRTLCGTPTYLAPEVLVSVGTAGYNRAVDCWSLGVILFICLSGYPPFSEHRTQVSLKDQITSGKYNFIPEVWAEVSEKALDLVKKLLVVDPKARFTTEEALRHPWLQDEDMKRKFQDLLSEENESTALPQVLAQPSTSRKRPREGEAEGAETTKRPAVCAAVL
Chain of Ribosomal protein S6 kinase alpha-5 (Homo sapiens) (O75582 whole entry, looked up): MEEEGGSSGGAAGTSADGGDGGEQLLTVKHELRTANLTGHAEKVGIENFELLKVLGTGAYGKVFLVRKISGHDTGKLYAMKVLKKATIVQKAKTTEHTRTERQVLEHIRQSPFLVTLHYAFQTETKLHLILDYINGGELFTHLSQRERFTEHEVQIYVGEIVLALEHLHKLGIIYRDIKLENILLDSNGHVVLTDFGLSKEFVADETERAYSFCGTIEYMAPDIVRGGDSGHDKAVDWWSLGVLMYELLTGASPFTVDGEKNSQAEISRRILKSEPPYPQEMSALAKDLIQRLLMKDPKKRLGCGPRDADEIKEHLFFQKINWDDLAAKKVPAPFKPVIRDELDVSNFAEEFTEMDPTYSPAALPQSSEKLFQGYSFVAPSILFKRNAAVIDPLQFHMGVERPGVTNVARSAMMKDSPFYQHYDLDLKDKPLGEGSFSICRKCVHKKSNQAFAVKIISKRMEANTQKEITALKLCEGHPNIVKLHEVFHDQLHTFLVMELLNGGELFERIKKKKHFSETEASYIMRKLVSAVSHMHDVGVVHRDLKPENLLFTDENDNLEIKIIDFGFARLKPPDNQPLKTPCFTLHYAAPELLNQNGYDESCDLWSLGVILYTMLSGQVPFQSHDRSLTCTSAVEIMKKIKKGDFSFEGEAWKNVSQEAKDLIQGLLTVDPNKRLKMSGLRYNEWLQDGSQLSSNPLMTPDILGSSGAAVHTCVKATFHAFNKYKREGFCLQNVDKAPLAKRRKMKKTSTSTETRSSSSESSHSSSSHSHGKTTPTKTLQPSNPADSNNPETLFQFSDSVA
Chain of Serine/threonine-protein kinase pim-2 (Homo sapiens) (Q9P1W9 whole entry, looked up): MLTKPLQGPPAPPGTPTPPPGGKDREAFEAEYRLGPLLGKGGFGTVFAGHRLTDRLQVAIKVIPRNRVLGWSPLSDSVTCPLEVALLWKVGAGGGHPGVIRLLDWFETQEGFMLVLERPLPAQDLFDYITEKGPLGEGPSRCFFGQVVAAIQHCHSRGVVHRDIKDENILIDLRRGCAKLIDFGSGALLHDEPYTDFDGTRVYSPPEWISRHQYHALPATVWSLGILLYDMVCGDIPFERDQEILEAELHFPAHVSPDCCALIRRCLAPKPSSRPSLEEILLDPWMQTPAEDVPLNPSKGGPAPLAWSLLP
Chain of Aurora kinase B (Homo sapiens) (Q96GD4 whole entry): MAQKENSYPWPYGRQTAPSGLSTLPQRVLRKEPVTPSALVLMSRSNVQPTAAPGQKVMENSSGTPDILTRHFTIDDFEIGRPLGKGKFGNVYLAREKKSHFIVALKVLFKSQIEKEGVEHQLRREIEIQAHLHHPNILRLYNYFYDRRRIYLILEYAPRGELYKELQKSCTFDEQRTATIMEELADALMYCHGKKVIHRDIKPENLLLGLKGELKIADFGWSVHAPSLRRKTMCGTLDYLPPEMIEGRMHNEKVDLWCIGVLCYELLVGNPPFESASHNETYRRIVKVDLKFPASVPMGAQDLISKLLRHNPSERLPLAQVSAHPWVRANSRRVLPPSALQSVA
Chain of Calcium/calmodulin-dependent protein kinase kinase 2 (Homo sapiens) (Q96RR4 2-588 limits assumed): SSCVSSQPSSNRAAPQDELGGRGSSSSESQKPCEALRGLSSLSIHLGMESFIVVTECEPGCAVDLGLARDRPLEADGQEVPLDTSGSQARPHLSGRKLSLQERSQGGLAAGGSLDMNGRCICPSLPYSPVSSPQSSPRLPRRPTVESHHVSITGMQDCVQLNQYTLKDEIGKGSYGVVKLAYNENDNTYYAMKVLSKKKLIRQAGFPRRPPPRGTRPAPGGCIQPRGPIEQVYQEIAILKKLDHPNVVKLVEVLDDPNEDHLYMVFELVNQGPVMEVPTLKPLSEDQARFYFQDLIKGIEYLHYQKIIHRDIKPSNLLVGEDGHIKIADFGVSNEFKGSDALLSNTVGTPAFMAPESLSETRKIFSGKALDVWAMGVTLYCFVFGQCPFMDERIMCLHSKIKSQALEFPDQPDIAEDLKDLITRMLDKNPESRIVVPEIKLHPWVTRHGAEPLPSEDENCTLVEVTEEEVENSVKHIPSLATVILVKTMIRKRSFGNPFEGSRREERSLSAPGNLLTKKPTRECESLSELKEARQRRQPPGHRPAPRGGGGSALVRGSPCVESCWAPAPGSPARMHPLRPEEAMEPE

Consider `c1ccc2c(c1)[nH]c1c3cc[nH]c3ccc21`, for which the Activity in assay [1] was found to be 111%; in assay [2], 94%; in assay [3], 103%; in assay [4], 92%; in assay [5], 87%; in assay [6], 91%. In addition, the Activity in assay [7] was determined as 80%; in [8], 87%; in assay [9], 95%; in assay [10], 71%; in [11] it was 84%; in assay [12] it was 73%. In addition, the Activity in assay [13] worked out at 71%; in [14] it was 94%; in assay [15] it was 67%; in assay [16], 96%; in assay [17], 77%; in [18] it was 102%. Besides, the Activity in assay [19] amounted to 99%.

For `O=Cc1c[nH]c2ccc3c4ccccc4[nH]c3c12`, the Activity in assay [1] came to 109%; in [2], 84%; in [3], 109%; in [4] it was 95%; in [5], 102%; in assay [6], 96%. Besides, the Activity in [7] was 36%; in [8], 91%; in assay [9], 109%; in [10], 88%; in [11], 88%; in assay [12], 89%. For the same compound, the Activity is 86% in assay [13]; 93% in [14]; 92% in assay [15]; 98% in assay [16]; 102% in assay [17]; 105% in assay [18]. Further, the Activity in assay [19] came to 113%.

Turning to `c1ccc2c(c1)[nH]c1c2ccc2cc[nH]c21`, the Activity in assay [1] is 111%; in assay [2], 90%; in assay [3], 95%; in assay [4], 96%; in assay [5], 93%; in assay [6] it was 100%. Moreover, the Activity in [7] stood at 29%; in assay [8] it was 91%; in [9], 97%; in [10] it was 90%; in [11], 84%; in [12] it was 58%. In addition, the Activity in assay [13] was found to be 90%; in [14] it was 90%; in [15], 67%; in [16], 91%; in [17] it was 62%; in [18], 82%. In addition, the Activity in assay [19] is 107%.

As for `O=Cc1c[nH]c2c1ccc1c3ccccc3[nH]c12`, the Activity in [1] amounted to 74%; in assay [2], 71%; in assay [3], 55%; in assay [4], 89%; in [5] it was 56%; in assay [6] it was 80%. Moreover, the Activity stood at 71% in assay [7]; 83% in assay [8]; 74% in assay [9]; 33% in [10]; 88% in assay [11]; 78% in assay [13]. Moreover, the Activity is 84% in assay [14], 68% in assay [15], 62% in assay [16] and 64% in [18].
